Reference: PMC7226283 (Cancer Science, 2020)
Peptide text beside a SMILES is read from it. * marks the point of attachment. Cbz = O=C(OCc1ccccc1)*

Legend:
KRASm/TP53‐ HCT116 cells = assay: MTS cell viability assay, KRASm/TP53‐ HCT116; format: cell-based; conditions: for IC50: read-out: IC50 on KRASm/TP53‐ HCT116 cells, MTS assay, 72 hours post-treatment, n = 3; for recovery of the efficacy of L‐OHP on KRASm/TP53‐ HCT116 cells / cell growth rate of KRASm/TP53‐ HCT116 cells: Figure S2, Bay11‐7082 5 μM, TPCA1 20 μM, 72 hours; for recovery of the efficacy of L‐OHP on KRASm/TP53‐ HCT116 cells: MG132 0.5 μM with L‐OHP 4 μM; for cell growth rate of KRASm/TP53‐ HCT116 cells: MG132 0.5 μM
Summary of the method: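 HCT116 KRASm/TP53- cells were grown in RPMI1640 with 10% FBS and 1% penicillin/streptomycin at 37°C, 5% CO2, and plated at 4 × 10^5 per well. After 24 h, Bay11-7082 (0, 5 μM), TPCA1 (0, 20 μM) or MG132 (0, 0.5 μM), all in DMSO, were added with L-OHP (0 or 4 μM). Viability was read by MTS after 72 h.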

Safety = format: in vivo, mice
Summary of the method: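 Female BALB/c nude mice (6 weeks old, 7-8 per group) received s.c. KRASm/TP53w HCT116 cells (4 × 10^6) and were grouped by stratified randomization on tumor volume on day 9 after implant (day 0). L-OHP was given i.p. on days 0, 3, 7, 10, 14 and 17; controls got saline 10 mL/kg. Body weight was taken on days 0, 7, 14 and 21, with hematology and biochemistry on day 21 blood. Mean ± SD; Student's t test.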

KRASm/TP53w HCT116 cells = assay: MTS cell viability assay, KRASm/TP53w HCT116; format: cell-based; conditions: read-out: IC50 on KRASm/TP53w HCT116 cells, 72 hours post-treatment, n = 3
Summary of the method: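 ATCC parental HCT116 (KRAS mutant/TP53 wild-type) grown in RPMI1640 with 10% FBS and 1% penicillin/streptomycin at 37°C, 5% CO2. Seeded at 4 × 10^5 cells/well; test compound in DMSO added after 24 h at six levels (0–10 μM or 0–25 μM series). Viability by MTS tetrazolium read-out after 72 h. IC50 reported as mean ± SD, n = 3.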

[1] = system: NF‐κB activity in KRASm/TP53w HCT116 cells; assay: NF‐κB activity luciferase assay, KRASm/TP53w HCT116; format: cell-based; conditions: 3 hours treatment
Summary of the method: (§1)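 Reporter assay: cells seeded at 5 × 10^4/well. After 1 day, shifted to RPMI1640 with 1% FBS for 24 h. Cotransfected by lipofection with NF‑κB‑RE luc2P luciferase plasmid plus CMV‑β‑galactosidase plasmid. 3 h later, test compound added at various concentrations in 1% FBS medium for 3 h. Cells lysed; activity expressed as luciferase/β‑galactosidase.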

proteasome = assay: Proteasome activity in vitro
[2] = system: NF‐κB activity in KRASm/TP53‐ HCT116 cells; assay: NF‐κB activity luciferase assay, KRASm/TP53‐ HCT116; format: cell-based; conditions: 3 hours treatment
Summary of the method: as §1

[3] = day 21, L‐OHP 8 mg/kg i.p. twice a week for 3 weeks
[4] = day 21, monotherapies compared to the control group, combination compared to L‐OHP monotherapy

Compound	IC50 (KRASm/TP53‐ HCT116 cells) [µM]	IC50 (KRASm/TP53w HCT116 cells) [µM]	recovery of the efficacy of L‐OHP on KRASm/TP53‐ HCT116 cells (KRASm/TP53‐ HCT116 cells)	cell growth rate of KRASm/TP53‐ HCT116 cells (KRASm/TP53‐ HCT116 cells)	also measured
O=C1[O][Pt]2([NH][C@@H]3CCCC[C@H]3[NH]2)[O]C1=O [L‐OHP, oxaliplatin]	4.8	1.7	–	–	hemoglobin compared to the control group (Safety; [3]): significantly decreased; platelet count compared to the control group (Safety; [3]): significantly decreased; white blood cell count compared to the control group (Safety; [3]): significantly decreased; ALT level (Safety; [4]): elevated; AST level (Safety; [4]): elevated
Cc1ccc(S(=O)(=O)/C=C/C#N)cc1 [Bay11‐7082]	–	–	did not recover the efficacy of L‐OHP	suppressed cell growth rates	–
curcumin	17.4	20	–	–	NF‐κB activity (luciferase/β‐galactosidase) [1]: suppressed NF‐κB activity in a dose‐dependent manner; proteasome activity in vitro (proteasome): suppresses proteasome activity; NF‐κB activity (luciferase/β‐galactosidase) [2]: suppressed NF‐κB activity in a dose‐dependent manner
CC(C)C[C@@H](C=O)NC(=O)[C@H](CC(C)C)NC(=O)[C@H](CC(C)C)NC(=O)OCc1ccccc1 [MG132] (Cbz-Leu-Leu-Leu-aldehyde)	–	–	–	suppressed cell growth rates	–
NC(=O)Nc1sc(-c2ccc(F)cc2)cc1C(N)=O [TPCA1]	–	–	did not recover the efficacy of L‐OHP	suppressed cell growth rates	–
